{"data": "Measurements gathered from unrelated publications", "target": "Casein kinase II subunit alpha' (CSNK2A2, Homo sapiens, UniProt P19784)"}
{"Structure (SMILES)": "O=C(Nc1cccnn1)N1CCC(=Cc2cccc(Oc3ccc(C(F)(F)F)cn3)c2)CC1", "assay": "cell-free assay, competition with immobilised ligand", "conditions": "1 µM", "measurement": "remaining binding", "result": "100%"}
{"Structure (SMILES)": "CC(C)(O)[C@H]1CC[C@H](Nc2ccc3ncc(-c4cccc(C(F)(F)F)c4)n3n2)CC1", "assay": "enzyme activity, inhibitor", "conditions": "1 µM", "measurement": "remaining activity", "result": "73.6%"}
{"Structure (SMILES)": "O=C1NC(=O)c2cc(Nc3ccc(F)cc3)c(Nc3ccc(F)cc3)cc21", "assay": "cell-free assay, inhibitor", "conditions": "0.5 µM", "measurement": "remaining signal", "result": "104%"}
{"Structure (SMILES)": "CCCS(=O)(=O)Nc1ccc(F)c(C(=O)c2c[nH]c3ncc(-c4ccc(Cl)cc4)cc23)c1F", "assay": "enzyme activity, inhibitor", "conditions": "1 µM", "measurement": "inhibition", "result": "< 10%"}
{"Structure (SMILES)": "CN(C)C(=O)Cn1cc(-c2nc([C@@](C)(c3ccc(-c4cnc(N)nc4)cc3)C3CC3)no2)cn1", "assay": "cell-free assay, competition with immobilised ligand", "conditions": "1 µM", "measurement": "remaining binding", "result": "90%"}
{"Structure (SMILES)": "COc1cc(Cl)c(C(=O)N[C@@H](CN[C@H]2CC[C@@H](N)CC2)Cc2ccc(C#N)cc2)cc1-c1ccc(CN[C@H](C)c2ccc(C)cc2)o1", "assay": "enzyme activity, inhibitor", "conditions": "1 µM", "measurement": "remaining activity", "result": "106%"}
{"Structure (SMILES)": "COc1cc2c(Nc3ccc(Br)cc3F)ncnc2cc1OCC1CCN(C)CC1", "assay": "cell-free assay", "conditions": "0.5 µM", "measurement": "remaining signal", "result": "96.5%"}
{"Structure (SMILES)": "COc1cc2ncnc(Nc3ccc(Oc4ccccc4)c(C)c3C)c2cc1OC", "assay": "enzyme activity, inhibitor", "conditions": "1 µM", "measurement": "inhibition", "result": "-1%"}
{"Structure (SMILES)": "CNCc1ccccc1-c1csc([C@@H](C)Nc2nc(C)nc3cc(OC)c(OC)cc23)c1", "assay": "cell-free assay, competition with immobilised ligand", "conditions": "1 µM", "measurement": "remaining binding", "result": "100%"}
{"Structure (SMILES)": "Cc1ccc(Nc2nccc(N(C)c3ccc4c(C)n(C)nc4c3)n2)cc1S(N)(=O)=O", "assay": "enzyme activity, inhibitor", "conditions": "10 µM", "measurement": "inhibition", "result": "-14%"}
{"Structure (SMILES)": "CC(C)CC(=O)N1CCc2nc(-c3ccc(Br)cc3)nc(N(C)Cc3ccccc3)c2C1", "assay": "cell-free assay, competition with immobilised ligand", "conditions": "0.1 µM", "measurement": "remaining binding", "result": "88%"}
{"Structure (SMILES)": "c1ccc(CNc2nc(N3CCOc4ccccc43)nc3c2CCCC3)cc1", "assay": "target engagement in cells, inhibitor, chemoproteomics", "conditions": "20 mM", "measurement": "inhibition", "result": "-34.4%"}
{"Structure (SMILES)": "CCN(CC)c1ccc(C2=NNC(=O)CC2C)cc1[N+](=O)[O-] (stereo not drawn)", "assay": "enzyme activity, inhibitor", "conditions": "10 µM", "measurement": "remaining activity", "result": "103%"}
{"Structure (SMILES)": "COc1ccc2c(O[C@@H]3C[C@H]4C(=O)N[C@]5(C(=O)O)CC5/C=C\\CCCCC[C@H](NC(=O)OC5CCCC5)C(=O)N4C3)cc(-c3csc(NC(=O)C(C)C)n3)nc2c1C (stereo partly drawn)", "assay": "cell-free assay, competition with immobilised ligand", "conditions": "1 µM", "measurement": "remaining binding", "result": "100%"}
{"Structure (SMILES)": "CC(C)c1ccc(NC(=O)c2cccs2)c(-c2nc3ccccc3[nH]c2=O)c1", "assay": "enzyme activity, inhibitor", "conditions": "1 µM", "measurement": "activity vs control", "result": "121%"}
{"Structure (SMILES)": "COc1cccc(CNC(=O)c2nc3scc(COCc4ccc(C(=O)O)cc4)c3c(=O)[nH]2)c1", "assay": "cell-free assay, competition with immobilised ligand", "conditions": "1 µM", "measurement": "remaining binding", "result": "79.4%"}
{"Structure (SMILES)": "CNC(=O)c1cc(Oc2ccc(NC(=O)Nc3ccc(Cl)c(C(F)(F)F)c3)cc2)ccn1", "assay": "enzyme activity, inhibitor", "conditions": "0.3 µM", "measurement": "inhibition", "result": "-33%"}
{"Structure (SMILES)": "Nc1ncnc2occ(-c3ccc(NC(=O)Nc4cc(C(F)(F)F)ccc4F)cc3)c12", "assay": "enzyme activity, inhibitor", "conditions": "20 µM", "measurement": "remaining activity", "result": "41%"}
{"Structure (SMILES)": "Cc1sc(C(=O)NC2COC2)cc1-n1cc(NC(=O)Nc2c(F)cccc2Cl)cn1", "assay": "enzyme activity, inhibitor", "conditions": "10 µM", "measurement": "remaining activity", "result": "95.5%"}
{"Structure (SMILES)": "Cn1cnc(Br)c1C1=CN(c2ncnc3[nH]cnc23)CCS1", "assay": "enzyme activity, inhibitor, radiometric", "conditions": "50 nM", "measurement": "inhibition", "result": "19.7%"}
{"Structure (SMILES)": "O=C(NC[C@@H]1[C@H]2CN(C(=O)OCc3cc(C(F)(F)F)cc(C(F)(F)F)c3)C[C@@H]12)c1ccc2[nH]nnc2c1", "assay": "cell-free assay, competition with immobilised ligand", "conditions": "1 µM", "measurement": "remaining binding", "result": "92%"}
{"Structure (SMILES)": "CCN(CC)CCNC(=O)c1c(C)[nH]c(/C=C2\\C(=O)Nc3ccc(F)cc32)c1C", "assay": "enzyme activity, inhibitor", "conditions": "10 µM", "measurement": "inhibition", "result": "49%"}
{"Structure (SMILES)": "COc1cccc2c(NCc3ccccc3)nc(-n3c(N)nc4ccccc43)nc12", "assay": "target engagement in cells, inhibitor, chemoproteomics", "conditions": "20 mM", "measurement": "inhibition", "result": "-11.7%"}
{"Structure (SMILES)": "CC(C)(C)c1nc(-c2cccc(NS(=O)(=O)c3c(F)cccc3F)c2F)c(-c2ccnc(N)n2)s1", "assay": "enzyme activity, inhibitor, radiometric", "conditions": "1 µM", "measurement": "remaining activity", "result": "84%"}
